In article PMC6590913 (Journal of medicinal chemistry, 2019):
pIC50: −log10 of the molar value. Each block holds one compound with its values, some of them ahead of it.

How the values were obtained:
[1] = tested on: Rho/MRTF/SRF-mediated gene transcription (SRE.L); test: SRE.L luciferase reporter assay, cell line not stated; type: cell-based; details: for SRE.L activity: Figure 3, heterocycle and carboxylic acid replacements
Outline: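 Gα12-stimulated SRE.L luciferase reporter in transiently transfected PC-3 or HEK293T cells. PC-3 format: 20,000 cells/well in 10% FBS/DMEM, next day co-transfected with SRE.L luciferase reporter plus Gα12 Q231L or empty pcDNA (Lipofectamine 2000). After 4 h, switched to 0.5% FBS/DMEM with test compound or DMSO overnight. WST-1 viability read at 450 nm, then lysis and luciferase read.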

[2] = tested on: Rho/MRTF/SRF-mediated gene transcription (SRE.L); test: Gα12-stimulated SRE.L luciferase reporter assay in PC3 cells; type: cell-based; details: for pIC50: Homo sapiens, PC-3, read-out: SRE.L IC50; for SRE.L activity: Table 2 sidechain SAR, PC3 cells
Outline: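 PC-3 cells plated at 20,000/well in DMEM with 10% FBS. Next day they were lipofected with 56 ng SRE.L luciferase reporter plus 2 ng/well Gα12 Q231L or pcDNA. After 4 h, medium was switched to 0.5% FBS DMEM, and compound or DMSO was added overnight. Viability was then read by WST-1 (450 nm), and cells were lysed for luciferase. Mean of n = 3.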

[3] = tested on: Rho/MRTF/SRF-mediated gene transcription (SRE.L); test: Gα12-stimulated SRE.L luciferase reporter assay in HEK293T cells; type: cell-based; details: for SRE.L activity: Figure 4, HEK293T cells, analogs with modified thioether
[4] = tested on: bleomycin-induced dermal fibrosis; test: Bleomycin-induced dermal fibrosis in mice; type: in vivo, mouse
CTGF gene expression = test: qPCR for LPA-stimulated expression of CTGF in primary dermal fibroblasts; type: cell-based, human; details: for Effect on CTGF gene expression: then LPA 1 h, primary human dermal fibroblasts
[5] = Pharmacokinetic studies in mice; type: in vivo, female CD-1 mice; details: mouse, IV
Outline: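 Female CD-1 mice were dosed iv and/or po, with compound in 15% DMSO/15% PEG-400/70% PBS (v/v). Blood (50 μL) was sampled at 0.5, 2, 4 and 7 h, and plasma was frozen at -80 °C. Plasma levels were measured by a validated LC–MS/MS method. Parameters were derived non-compartmentally.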

[6] = tested on: bleomycin-induced dermal fibrosis; details: mice; cited from earlier work
[7] = Cytotoxicity in the SRE.L assay determined by CellTiter-Fluor; type: cell-based; details: human, cells of the SRE.L assay
cells of the SRE.L assay = test: as above; type: cell-based
[8] = tested on: bleomycin-induced lung fibrosis; details: mice, dose of 300 mg/kg; cited from earlier work

SMILES: O=C(O)CCSc1nnc(-c2ccncc2)o1 [compound 23]
SRE.L activity [1]: complete loss in activity

SMILES: Cc1occc1-c1nnc(SCCC(=O)O)o1 [compound 24]
SRE.L activity [1]: complete loss in activity

pIC50 [2]: 7.37
SMILES: O=C(O)CCCCSc1nnc(-c2ccc(Cl)cc2Cl)o1 [8r, 5-((5-(2,4-dichlorophenyl)-1,3,4-oxadiazol-2-yl)thio)pentanoic acid]

SMILES: O=C(O)CCCOc1nnc(-c2ccc(Cl)cc2Cl)o1 [compound 11, 4-((5-(2,4-dichlorophenyl)-1,3,4-oxadiazol-2-yl)oxy)butanoic acid]
SRE.L activity [3]: almost complete loss in activity

SMILES: O=C(O)CCSc1nnc(-c2cccnc2)o1 [compound 22]
SRE.L activity [1]: complete loss in activity

SMILES: O=C(O)CCSc1nnc(-c2ccc(Cl)cc2Cl)o1 [8j, 3-((5-(2,4-dichlorophenyl)-1,3,4-oxadiazol-2-yl)thio)propanoic acid]
Bleomycin-induced fibrotic effects (dermal thickness and hydroxyproline content) vs bleomycin/vehicle control ([4]; 10 mg/kg PO, 14 days): significant effects | Bleomycin-induced fibrotic effects (dermal thickness and hydroxyproline content) ([4]; 0.1, 1 and 10 mg/kg/day by oral gavage, 14 days): dose-dependently reduce | Effect on CTGF gene expression (CTGF gene expression; 48 h pre-treatment): neither 8j nor 19f had any significant effect | Effect on CTGF gene expression (CTGF gene expression; 72 h pre-treatment): dose-dependently reduced CTGF gene expression

pIC50 [2]: < 4.00
SMILES: CNC(=O)CCSc1nnc(-c2ccc(Cl)cc2Cl)o1 [compound 9, 3-((5-(2,4-dichlorophenyl)-1,3,4-oxadiazol-2-yl)thio)-N-methylpropanamide]
SRE.L activity [2]: unsuccessful

SMILES: O=C(O)CSCc1nnc(-c2ccc(Cl)cc2Cl)o1 [compound 13, 2-(((5-(2,4-dichlorophenyl)-1,3,4-oxadiazol-2-yl)methyl)thio)acetic acid]
SRE.L activity [3]: almost complete loss in activity

pIC50 [2]: 11.92
SMILES: O=C(O)CCCSc1nnc(-c2ccc(C3CC3)cc2Cl)o1 [19f, 4-((5-(2-chloro-4-cyclopropylphenyl)-1,3,4-oxadiazol-2-yl)thio)butanoic acid]
Bleomycin-induced dermal fibrosis ([4]; 3 and 10 mg/kg PO, both doses, 14 days): significantly reduced bleomycin-induced dermal fibrosis | In vivo potency relative to 8j ([4]; bleomycin-induced dermal fibrosis): at least 3 fold | Effect on CTGF gene expression (CTGF gene expression; 48 h pre-treatment): neither 8j nor 19f had any significant effect | Potency on CTGF gene expression relative to 8j (CTGF gene expression; 72 h pre-treatment): ~ 100 x | Effect on CTGF gene expression (CTGF gene expression; 72 h pre-treatment): dose-dependently reduced CTGF gene expression | Improvement in SRE.L potency relative to 8s ([3]; Me replaced by c-Pr): 100 fold

SMILES: CCOC(=O)CCSc1nnc(-c2ccc(Cl)cc2Cl)o1 [compound 6, Ethyl 3-((5-(2,4-dichlorophenyl)-1,3,4-oxadiazol-2-yl)thio)propanoate]
SRE.L activity [2]: maintained activity

SMILES: O=C(O)CCCSc1nnc(-c2ccc(Br)cc2Cl)o1 [8x, 4-((5-(4-bromo-2-chlorophenyl)-1,3,4-oxadiazole-2-yl)thio)butanoic acid]
Improvement in SRE.L activity relative to 8q ([3]; 4-Cl replaced by 4-Br): 10 fold

clearance rate relative to 8j [5]: ~3 fold
SMILES: O=C(O)CCCSc1nnc(-c2ccc(Cl)cc2Cl)o1 [8q, 4-((5-(2,4-dichlorophenyl)-1,3,4-oxadiazol-2-yl)thio)butanoic acid]

SMILES: c1ccc(-c2nnc(SCCC3OCCCO3)o2)cc1 [compound 28]
SRE.L activity [1]: abolished activity

SMILES: COC(=O)c1ccc2c(c1)NC(=O)/C2=C(\Nc1ccc(N(C)C(=O)CN2CCN(C)CC2)cc1)c1ccccc1 [Nintedanib]
Minimum dose effective at preventing bleomycin-induced dermal thickness [6]: 30 mg/kg/day | pIC50 [7]: > 4.52 | Cytotoxicity (cells of the SRE.L assay; at 10 uM): some cytotoxicity | Cytotoxicity in the CTGF assay (CTGF gene expression; at 10^−5 M): cytotoxic | CTGF expression, % of DMSO control (CTGF gene expression; at 10^−6 M): 45 % of DMSO control

pIC50 ([1]; read-out: SRE.L assay IC50): < 4.00
SMILES: Cc1ccc(=O)n(-c2ccccc2)c1 [Pirfenidone, reference compound]
Concentration above which cytotoxic (cells of the SRE.L assay; CellTiter-Fluor): > 100 µM | CTGF expression, % control (CTGF gene expression; at 10^−5 M): 91 % control | Effect on bleomycin-induced lung fibrosis [8]: attenuate bleomycin-induced lung fibrosis

SMILES: O=C(O)CCCS(=O)(=O)c1nnc(-c2ccc(Cl)cc2Cl)o1 [compound 21, 4-((5-(2,4-dichlorophenyl)-1,3,4-oxadiazol-2-yl)sulfonyl)butanoic acid]
SRE.L activity [3]: activity was lost

SMILES: O=C(O)CCCc1nnc(-c2ccc(Cl)cc2Cl)o1 [compound 29]
SRE.L activity [3]: almost complete loss in activity

pIC50 [2]: < 4.00
SMILES: O=C(O)CSc1nnc(-c2ccc(Cl)cc2Cl)o1 [8p]
SRE.L activity [2]: activity was completely lost
